Values after ≈ are worked out from the molar mass of the structure shown.
Experiments:
[1] = Kinetic aqueous solubility of the compound in pH 7.4 phosphate buffered saline incubated for 24 hrs under shaking condition by HPLC analysis; assay type: physicochemical; conditions: read-out: Kinetic_solubility
Summary of the method: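 Dry powder shaken 24 h at 25 °C in 0.1 M phosphate buffer, pH 7.4, then filtered through a 0.45 µm membrane. Concentration determined by HPLC against a standard of the compound in DMSO. Mean of three separate assays in triplicate.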

[2] = target: Tyrosine-protein kinase BTK (Homo sapiens, UniProt Q06187); assay: Reversible inhibition of FAM-labeled peptide binding to full-length human N-terminal GST-tagged BTK (2 to 659 residues) expressed in baculovirus infected Sf21 insect cells at preincubated for 10 mins followed by FAM-labeled peptide addition and measured by off-chip mobility shift assay
Tyrosine-protein kinase BTK, sequence (Q06187 whole entry, the tested form may be a part): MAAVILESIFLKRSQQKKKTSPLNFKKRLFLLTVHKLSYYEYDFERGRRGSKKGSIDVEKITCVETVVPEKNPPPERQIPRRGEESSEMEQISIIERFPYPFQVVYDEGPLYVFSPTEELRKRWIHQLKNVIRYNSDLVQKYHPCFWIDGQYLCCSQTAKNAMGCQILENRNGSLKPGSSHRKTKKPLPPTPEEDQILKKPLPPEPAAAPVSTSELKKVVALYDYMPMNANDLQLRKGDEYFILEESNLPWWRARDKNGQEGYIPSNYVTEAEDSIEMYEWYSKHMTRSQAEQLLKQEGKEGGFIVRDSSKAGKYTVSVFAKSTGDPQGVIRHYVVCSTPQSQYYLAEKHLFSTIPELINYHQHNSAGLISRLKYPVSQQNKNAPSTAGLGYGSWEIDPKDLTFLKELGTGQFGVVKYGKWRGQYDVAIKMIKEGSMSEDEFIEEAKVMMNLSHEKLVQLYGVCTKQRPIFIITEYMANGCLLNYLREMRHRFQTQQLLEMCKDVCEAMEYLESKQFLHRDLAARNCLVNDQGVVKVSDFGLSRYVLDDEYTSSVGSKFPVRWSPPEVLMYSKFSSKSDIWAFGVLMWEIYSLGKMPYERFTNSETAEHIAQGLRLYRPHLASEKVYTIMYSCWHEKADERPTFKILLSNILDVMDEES

Compound Cc1cc2cn[nH]c2cc1-c1ccc(F)c2c(N)c(C(N)=O)cnc12 has a solubility kinetic at 24 h [1] of 5.2 µg/mL (≈ 15.5 µM) and an IC50 [2] of 0.0116 µM.
